Measurements from different studies.
Compare with care: the assays were run in different laboratories.
LDHA: L-lactate dehydrogenase A chain (LDHA, Homo sapiens, UniProt P00338)
MAOA: Amine oxidase [flavin-containing] A (MAOA, Homo sapiens, UniProt P21397)
PDE7A: High affinity 3',5'-cyclic-AMP phosphodiesterase 7A (PDE7A, Homo sapiens, UniProt Q13946)
TDP1: Tyrosyl-DNA phosphodiesterase 1 (TDP1, Homo sapiens, UniProt Q9NUW8)
PRMT3: Protein arginine N-methyltransferase 3 (PRMT3, Homo sapiens, UniProt O60678)

Compound	target	assay	conditions	IC50 [µM]
COc1cc(-c2cc(=O)c3c(O)c(OC)c(O[C@@H]4O[C@H](CO)[C@@H](O)[C@H](O)[C@H]4O)cc3o2)ccc1O	LDHA	enzyme activity, inhibitor	pH 7.4	153
COc1cc(/C=C/C(=O)N2CCC(Cc3ccccc3)CC2)ccc1OCc1ccccc1	MAOA	enzyme activity, inhibitor, fluorescence	–	80.7
Cc1nc2ccc(NC(=O)CCNC(=O)CCCc3ccc(CC(C(=O)O)C(=O)O)cc3)cc2s1	LDHA	enzyme activity, inhibitor	–	1.2
CSc1ccc(/C=C2/C(C)=C(CC(=O)O)c3cc(F)ccc32)cc1	PDE7A	enzyme activity, inhibitor	–	> 100
C[C@@H]1C[C@@H](O)/C=C/C=C\CC(=O)Cc2c(Cl)c(O)cc(O)c2C(=O)O1	Mitogen-activated protein kinase kinase kinase 7 (MAP3K7, Homo sapiens, UniProt O43318)	enzyme activity, inhibitor, ATP luminescence	–	> 10
N#Cc1ccc(COc2cccc(C3CCN(Cc4nc5ccc(C(=O)O)cc5n4C[C@@H]4CCO4)CC3)n2)c(F)c1	Glucagon-like peptide 2 receptor (GLP2R, Homo sapiens, UniProt O95838)	cAMP, antagonist	–	3.6
O=c1cc(-c2ccc(O)cc2)oc2c([C@@H]3O[C@H](CO)[C@@H](O)[C@H](O)[C@H]3O)c(O)cc(O)c12	MAOA	enzyme activity, inhibitor	–	38.6
COc1cc(C[C@H]2C(=O)OC[C@@H]2Cc2ccc(OC)c(OC)c2)ccc1O	Cone cGMP-specific 3',5'-cyclic phosphodiesterase subunit alpha' (PDE6C, Homo sapiens, UniProt P51160)	enzyme activity, inhibitor	–	> 20
Nc1ncnc2c1ncn2[C@@H]1O[C@H](CSCCNC(=O)NCc2ccccc2)[C@@H](O)[C@H]1O	Protein arginine N-methyltransferase 5 (PRMT5, Homo sapiens, UniProt O14744)	enzyme activity, inhibitor, radiometric	–	< 2.4
COc1cc2c(OC)nc3c4cc5c(cc4cc(OCCCN(C)C)c3c2cc1OC)OCO5	TDP1	enzyme activity, inhibitor	–	5.5
CCCCN1/C(=C/C=C(Br)/C=C/C2=[N+](CCCC)c3ccc(Br)cc3C2(C)C)C(C)(C)c2cc(Br)ccc21	PRMT3	enzyme activity, inhibitor, radiometric	–	4.09
CC(C)C[C@H](NC(=O)[C@H]1O[C@@H]1C(=O)O)C(=O)NCCCCN=C(N)N	Cathepsin S (CTSS, Homo sapiens, UniProt P25774)	enzyme activity, inhibitor	–	0.00174
O=C(CC(=O)c1cccc(N(Cc2ccccc2)Cc2ccccc2)c1)C(=O)N1CCN(C(=O)C(=O)CC(=O)c2cccc(N(Cc3ccccc3)Cc3ccccc3)c2)CC1	Tyrosine-protein phosphatase non-receptor type 1 (PTPN1, Homo sapiens, UniProt P18031)	enzyme activity, inhibitor, absorbance	pH 7	2.8
COc1cc2c(OC)nc3c4cc5c(cc4cc(OCCCN4CCCC4)c3c2cc1OC)OCO5	TDP1	enzyme activity, inhibitor, fluorescence	–	4.8
COc1oc(=O)c2cc(N)ccc2c1Cl	Rhomboid protease AarA (Providencia stuartii, UniProt P46116)	enzyme activity, inhibitor, fluorescence	–	71
CN(C)CCCN1c2ccccc2Sc2ccc(Cl)cc21	Glutathione reductase, mitochondrial (GSR, Homo sapiens, UniProt P00390)	enzyme activity, inhibitor, absorbance	–	> 100
Nc1ncnc2c1ncn2[C@@H]1O[C@H](CSCCNC(=O)NC2CCCCC2)[C@@H](O)[C@H]1O	PRMT3	enzyme activity, inhibitor, fluorescence	–	> 100
CC(C)(C)n1nc(-c2cnc3cc(OC4CC4)ccc3c2)c(C(N)=O)c1N	Receptor-interacting serine/threonine-protein kinase 2 (RIPK2, Homo sapiens, UniProt O43353)	cell-free assay	–	1.71
COc1cc(/C=C2\SC(=O)NC2=O)cc(F)c1OCCNc1nc2c(cnn2C2CCCC2)c(=O)[nH]1	PDE7A	enzyme activity, inhibitor	–	0.279
